Laboratory results taken from PubChem BioAssay AID2269 (The Scripps Research Institute Molecular Screening Center, 2010).
Active and inactive are the calls of the source. No rule for the calls is given here.

Biological target: Serine hydrolase RBBP9 (Homo sapiens) (UniProt O75884)
Experiment: inhibition of RBBP9 probe labeling – biochemical, gel-based ABPP, FP-rhodamine, powder samples, orthogonal assay, late-stage follow-up (AID 2269)
Conditions: recombinant RBBP9, gel-based ABPP, at 20 µM, hits give high values
Method in brief: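 material = recombinant RBBP9 | probe or stimulus = FP-rhodamine probe, 75 nM final | dosing = single compound concentration per test | times = compound preincubation with enzyme 30 min at 25 °C, probe labeling 45 min | measured by = in-gel fluorescence after SDS-PAGE | measure = percent inhibition from band density | controls = DMSO vehicle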

Sequence of Serine hydrolase RBBP9 (Homo sapiens) (O75884 whole entry, looked up): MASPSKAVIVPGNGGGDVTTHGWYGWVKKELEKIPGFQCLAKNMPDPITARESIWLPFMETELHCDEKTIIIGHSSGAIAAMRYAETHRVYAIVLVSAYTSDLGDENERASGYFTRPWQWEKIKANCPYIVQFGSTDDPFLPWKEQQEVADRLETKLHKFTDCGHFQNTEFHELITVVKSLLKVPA

Structure (SMILES)	inhibition
CC(C)=NOC(=O)c1cn(-c2ccccc2)nc1-c1ccc(F)cc1	0% (inactive)
CC(=NOC(=O)c1c(-c2ccccc2Cl)noc1C)c1nccs1	17% (inactive)
C/C(=N\OC(=O)/C=C/c1ccccc1)c1nccs1	42% (inactive)
C/C(=N\OC(=O)c1ccccc1)c1nccs1	62%
C/C(=N\OC(=O)c1c(F)cccc1F)c1nccs1	66%
C/C(=N\OC(=O)c1ccc([N+](=O)[O-])cc1)c1nccs1	15% (inactive)
NC(=O)C(=NOC(=O)c1ccccc1Cl)c1nc(-c2ccc(Br)cc2)cs1	0% (inactive)
COc1ccc(C(=O)O/N=C2\C=C(C)C(=O)C=C2C)cc1	76%
CC(=NOC(=O)c1cn(-c2ccccc2)nc1-c1ccc(Cl)cc1)c1ccccc1	10% (inactive)
C/C(=N\OC(=O)N1CCCCC1)c1nccs1	0% (inactive)
CC(=NOC(=O)c1ccc(-c2cc(Cl)ccc2Cl)o1)c1ccccc1	0% (inactive)
N/C(Cc1ccc(Cl)cc1)=N\OC(=O)C1CCCCC1	0% (inactive)
NC(=NOC(=O)C1CCCCC1)c1cccc([N+](=O)[O-])c1	5% (inactive)
COc1ccc(C(=O)O/N=C(\C)c2nccs2)cc1	60%
CC(=NOC(=O)c1ccc(S(=O)(=O)N2CCOCC2)cc1)c1cc2ccccc2o1	15% (inactive)
C/C(=N\OC(=O)c1c(-c2c(F)cccc2Cl)noc1C)c1nccs1	14% (inactive)
C/C(=N\OC(=O)c1ccccc1Cl)c1ccc(Br)cc1	0% (inactive)
N/C(Cc1cccs1)=N\OC(=O)C12CC3CC(CC(C3)C1)C2	6% (inactive)
CC(=O)O/N=C(\C)c1nccs1	0% (inactive)

Structure (SMILES)	inhibition
C/C(=N\OC(=O)c1ccc(F)cc1)c1nccs1	76%
COc1ccc(C(=O)ON=C2C=C(C)C(=O)C(C)=C2)cc1	93%
C/C(=N\OC(=O)c1ccc(Cl)cc1)c1nccs1	78%
C/C(=N\OC(=O)c1ccc(I)cc1)c1nccs1	66%
COc1ccc(/C(N)=N/OC(=O)C23CC4CC(CC(C4)C2)C3)cc1OC	28% (inactive)
C#CCCC(=O)O/N=C(\C)c1nccs1	42% (inactive)
C/C(=N\OC(=O)c1cccc(C(F)(F)F)c1)c1nccs1	46% (inactive)
CC(C)=NOC(=O)c1cn(-c2ccccc2)nc1-c1cccs1	0% (inactive)
C/C(=N\OC(=O)c1ccccc1O)c1cccs1	0% (inactive)
CC(=NOC(=O)c1ccc(-c2ccccc2)cc1)c1cccs1	0% (inactive)
C/C(=N\OC(=O)C1CCCCC1)c1nccs1	91%
C/C(=N\OC(=O)c1ccccc1F)c1nccs1	64%
CC(=O)ON=C(C)c1cc(C(C)(C)C)cc2c1CCC2(C)C	0% (inactive)
C/C(=N\OC(=O)c1cccc(Cl)c1)c1nccs1	63%
C/C(=N\OC(=O)c1ccc(-c2ccccc2)cc1)c1nccs1	4% (inactive)
CC1=CC(=NOC(=O)/C=C/c2ccccc2)C=C(C)C1=O	78%
COc1ccc(C(=O)ON=C2C(C)=CC(=O)C=C2C)cc1	48% (inactive)
NC(=O)C(=NOC(=O)c1ccccc1)c1nc(-c2ccc(Cl)cc2)cs1	57%
